Measured values: ChEMBL document CHEMBL1806383, “Optimisation of pharmacokinetic properties to afford an orally bioavailable and selective V1A receptor antagonist” (Bioorg Med Chem Lett, 2011)

Tests used:
[1] = Apparent permeability of the compound from apical to basolateral side of human Caco2 cells; format: ADME, cell-based; settings: Caco-2
Rattus norvegicus [2] = assay: Volume of distribution at steady state in Sprague-Dawley rat at 10 mg/kg, po; format: ADME, organism-based; set-up: dose 10 mg/kg, route oral; settings: in vivo
Summary of the method: (§1)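 Male Sprague–Dawley rat, oral 10 mg/kg in 0.5% (w/v) gelatin in 5% (w/v) mannitol.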

[3] = Oral bioavailability in Sprague-Dawley rat at 10 mg/kg; format: ADME, organism-based; settings: in vivo; summary of the method: as §1
[4] = Cmax in cynomolgus monkey at 1 mg/kg, iv and 3 mg/kg, po; format: ADME, organism-based, Macaca fascicularis; settings: in vivo
Summary of the method: (§2)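 Cynomolgus monkey; iv 1 mg/kg in 30% DMA in saline and po 3 mg/kg in 0.5% (w/v) gelatin in 5% (w/v) mannitol.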

[5] = Oral bioavailability in Sprague-Dawley rat at 5 mg/kg; format: ADME, organism-based; settings: in vivo
Summary of the method: (§3)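 Male Sprague–Dawley rat, oral 5 mg/kg in 0.5% (w/v) gelatin in 5% (w/v) mannitol.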

[6] = Tmax in Sprague-Dawley rat at 1 mg/kg, iv and 5 mg/kg, po; format: ADME, organism-based; settings: in vivo
Summary of the method: (§4)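 Male Sprague–Dawley rats; iv 1 mg/kg in 30% DMA in saline and po 5 mg/kg in 0.5% (w/v) gelatin in 5% (w/v) mannitol.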

[7] = Tmax in cynomolgus monkey at 1 mg/kg, iv and 3 mg/kg, po; format: ADME, organism-based, Macaca fascicularis; settings: in vivo; summary of the method: as §2
[8] = Oral bioavailability in cynomolgus monkey at 3 mg/kg; format: ADME, organism-based, Macaca fascicularis; settings: in vivo; summary of the method: as §2
[9] = Volume of distribution at steady state in Sprague-Dawley rat at 1 mg/kg, iv and 5 mg/kg, po; format: ADME, organism-based; settings: in vivo, read-out: Vdss; summary of the method: as §4
[10] = Volume of distribution at steady state in cynomolgus monkey at 1 mg/kg, iv and 3 mg/kg, po; format: ADME, organism-based, Macaca fascicularis; settings: in vivo, read-out: Vdss; summary of the method: as §2
[11] = Cmax in Sprague-Dawley rat at 1 mg/kg, iv and 5 mg/kg, po; format: ADME, organism-based; settings: in vivo; summary of the method: as §4
Rattus norvegicus [12] = assay: Volume of distribution at steady state in Sprague-Dawley rat at 5 mg/kg, po; format: ADME, organism-based; set-up: dose 5 mg/kg, route oral; settings: in vivo; summary of the method: as §3

Which Papp A→B [1] does the source give for `CN(C)CCCNC(=O)[C@@H](Cc1ccc(Cl)cc1)NC(=O)Cc1ccc(Cl)cc1` here?
Its Papp A→B is less than 10 ×10⁻⁶ cm/s.

Which results are given for `O=C(Cc1ccc(Cl)cc1)N[C@H](Cc1ccc(Cl)cc1)C(=O)NCCCO`?
Vdss (Rattus norvegicus [2]): 2 L/kg; bioavailability [3]: 43%

Which Papp A→B [1] does the source give for `CN1CCN(CCCNC(=O)[C@@H](Cc2ccc(Cl)cc2)NC(=O)Cc2ccc(Cl)cc2)CC1` here?
The Papp A→B was less than 10 ×10⁻⁶ cm/s.

For `O=C(Cc1ccc(Cl)cc1)N[C@H](Cc1ccc(Cl)cc1)C(=O)NC1CCNCC1`, which Papp A→B [1] is on record?
Its Papp A→B is less than 10 ×10⁻⁶ cm/s.

With `O=C(Cc1ccc(Cl)cc1)N[C@H](Cc1ccc(Cl)cc1)C(=O)NC1CCCNCC1` (some centres not stated) as the compound, how does the Papp A→B [1] read?
The Papp A→B was less than 10 ×10⁻⁶ cm/s.

With `CN(C)[C@H]1CC[C@H](NC(=O)[C@@H](Cc2ccc(Cl)cc2)NC(=O)C2(c3ccc(F)cc3)CC2)CC1` as the compound, how does the Cmax [4] read?
Its Cmax is 41 ng/mL.

And the bioavailability [5]?
The bioavailability was 30%.

And the Tmax [6]?
Its Tmax is 5.8 h.

What about the Tmax [7] of the same compound?
The Tmax was 2.7 h.

And the bioavailability [8]?
Its bioavailability is 20%.

And the Vd [9]?
The Vd was 11.8 L/kg.

And the Vd [10]?
The Vd was 6.4 L/kg.

What about the Cmax [11] of the same compound?
Its Cmax is 35 ng/mL.

And the Papp A→B [1]?
Its Papp A→B is less than 10 ×10⁻⁶ cm/s.

Which Papp A→B [1] does the source give for `CC(CCO)NC(=O)[C@@H](Cc1ccc(Cl)cc1)NC(=O)Cc1ccc(Cl)cc1` (stereo in doubt; 17c) here?
Its Papp A→B is less than 10 ×10⁻⁶ cm/s.

With `CN(C)[C@H]1CC[C@H](NC(=O)[C@@H](Cc2ccc(Cl)cc2)NC(=O)Cc2ccc(Cl)cc2)CC1` as the compound, how does the Papp A→B [1] read?
Its Papp A→B is less than 10 ×10⁻⁶ cm/s.

With `CN(C)[C@H]1CC[C@H](NC(=O)[C@@H](Cc2ccc(F)cc2)NC(=O)C2(c3ccc(Cl)cc3)CC2)CC1` as the compound, how does the Papp A→B [1] read?
The Papp A→B was less than 10 ×10⁻⁶ cm/s.

Which Papp A→B [1] does the source give for `CN(C)[C@H]1CC[C@H](NC(=O)[C@@H](Cc2ccc(Cl)cc2)NC(=O)C2(c3ccc(F)cc3)CCCC2)CC1` here?
Its Papp A→B is less than 10 ×10⁻⁶ cm/s.

Which results are given for `CN(C)[C@H]1CC[C@H](NC(=O)[C@@H](Cc2ccc(Cl)cc2)NC(=O)C2(c3ccc(Cl)cc3)CC2)CC1`?
Vdss (Rattus norvegicus [12]): 9 L/kg; bioavailability [5]: 17%; Papp A→B [1]: < 10 ×10⁻⁶ cm/s

For `O=C(Cc1ccc(Cl)cc1)N[C@H](Cc1ccc(Cl)cc1)C(=O)NC1CCCC(O)C1` (stereo in doubt; 17e), which Papp A→B [1] is on record?
Its Papp A→B is less than 10 ×10⁻⁶ cm/s.

For `COc1ccc(C[C@@H](NC(=O)C2(c3ccc(Cl)cc3)CC2)C(=O)N[C@H]2CC[C@H](N(C)C)CC2)cc1`, which Papp A→B [1] is on record?
The Papp A→B was less than 10 ×10⁻⁶ cm/s.

Which Papp A→B [1] does the source give for `O=C(Cc1ccc(Cl)cc1)N[C@H](Cc1ccc(Cl)cc1)C(=O)NC1CCCCC1O` (stereo in doubt; 17h) here?
Its Papp A→B is greater than 20 ×10⁻⁶ cm/s.

For `CN(C)CCCNC(=O)[C@@H](Cc1ccc(Cl)cc1)NC(=O)C1(c2ccc(Cl)cc2)CC1`, which Papp A→B [1] is on record?
The Papp A→B was less than 10 ×10⁻⁶ cm/s.

Which Papp A→B [1] does the source give for `O=C(Cc1ccc(Cl)cc1)N[C@H](Cc1ccc(Cl)cc1)C(=O)N[C@H]1C[C@H]2CC[C@@H](C1)N2` here?
Its Papp A→B is less than 10 ×10⁻⁶ cm/s.

Which Papp A→B [1] does the source give for `CN(C)[C@H]1CC[C@H](NC(=O)[C@@H](Cc2ccc(Cl)cc2)NC(=O)C2(c3ccc(Cl)cc3)CCC2)CC1` here?
The Papp A→B was less than 10 ×10⁻⁶ cm/s.

Which Papp A→B [1] does the source give for `CCCNC(=O)[C@@H](Cc1ccc(Cl)cc1)NC(=O)Cc1ccc(Cl)cc1` here?
The Papp A→B was less than 10 ×10⁻⁶ cm/s.

For `CN1CCC(NC(=O)[C@@H](Cc2ccc(Cl)cc2)NC(=O)Cc2ccc(Cl)cc2)CC1`, which Papp A→B [1] is on record?
Its Papp A→B is less than 10 ×10⁻⁶ cm/s.

For `O=C(Cc1ccc(Cl)cc1)N[C@H](Cc1ccc(Cl)cc1)C(=O)N[C@H]1CC[C@@H](O)CC1`, which Papp A→B [1] is on record?
Its Papp A→B is less than 10 ×10⁻⁶ cm/s.

Which Papp A→B [1] does the source give for `CN(C)[C@H]1CC[C@H](NC(=O)[C@@H](Cc2ccc(Cl)cc2)NC(=O)Cc2ccc(F)cc2)CC1` here?
Its Papp A→B is less than 10 ×10⁻⁶ cm/s.
